Assay [1] has as its target Tyrosine-protein kinase Blk (Homo sapiens) (UniProt P51451). Nature of the assay: Inhibition of human recombinant BLK at 40 nM in presence of ATP by radiometric assay relative to control. In outline: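 Part of a radiometric in vitro activity panel of 327 recombinant human kinases. Each kinase was tested in duplicate at one inhibitor concentration. Activity remaining was expressed as a percentage of the vehicle control, and percent inhibition was taken as 100 minus that value.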

Assay [2] deals with T1, Inhibitor of nuclear factor kappa-B kinase subunit alpha (Homo sapiens) (UniProt O15111).
T1 sequence (whole entry): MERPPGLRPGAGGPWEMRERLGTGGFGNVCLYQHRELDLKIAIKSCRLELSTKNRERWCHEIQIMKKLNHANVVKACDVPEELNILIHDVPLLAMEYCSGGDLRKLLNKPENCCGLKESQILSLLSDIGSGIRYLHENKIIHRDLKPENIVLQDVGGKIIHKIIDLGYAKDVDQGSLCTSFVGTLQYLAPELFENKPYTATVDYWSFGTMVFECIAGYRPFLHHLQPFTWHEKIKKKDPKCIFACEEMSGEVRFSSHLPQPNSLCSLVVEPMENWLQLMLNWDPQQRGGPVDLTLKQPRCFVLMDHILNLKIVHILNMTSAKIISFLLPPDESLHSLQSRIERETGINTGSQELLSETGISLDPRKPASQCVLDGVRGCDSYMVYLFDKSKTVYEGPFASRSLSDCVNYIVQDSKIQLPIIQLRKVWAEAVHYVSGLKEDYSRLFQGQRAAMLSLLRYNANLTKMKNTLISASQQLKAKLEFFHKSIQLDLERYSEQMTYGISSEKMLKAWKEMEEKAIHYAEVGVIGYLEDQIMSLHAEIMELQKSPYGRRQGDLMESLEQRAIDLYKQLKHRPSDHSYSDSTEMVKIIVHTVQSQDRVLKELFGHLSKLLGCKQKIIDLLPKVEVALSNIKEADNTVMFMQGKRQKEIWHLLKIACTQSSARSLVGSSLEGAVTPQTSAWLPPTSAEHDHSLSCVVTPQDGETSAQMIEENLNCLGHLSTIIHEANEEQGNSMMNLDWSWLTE
Nature of the assay: Inhibition of human recombinant IKKa at 40 nM related to control ULK1.

For assay [3], the target named is Leukocyte tyrosine kinase receptor (Homo sapiens) (UniProt P29376). Nature of the assay: Inhibition of human recombinant LTK at 40 nM in presence of ATP by radiometric assay relative to control.
Sequence of Leukocyte tyrosine kinase receptor (Homo sapiens) (P29376 whole entry): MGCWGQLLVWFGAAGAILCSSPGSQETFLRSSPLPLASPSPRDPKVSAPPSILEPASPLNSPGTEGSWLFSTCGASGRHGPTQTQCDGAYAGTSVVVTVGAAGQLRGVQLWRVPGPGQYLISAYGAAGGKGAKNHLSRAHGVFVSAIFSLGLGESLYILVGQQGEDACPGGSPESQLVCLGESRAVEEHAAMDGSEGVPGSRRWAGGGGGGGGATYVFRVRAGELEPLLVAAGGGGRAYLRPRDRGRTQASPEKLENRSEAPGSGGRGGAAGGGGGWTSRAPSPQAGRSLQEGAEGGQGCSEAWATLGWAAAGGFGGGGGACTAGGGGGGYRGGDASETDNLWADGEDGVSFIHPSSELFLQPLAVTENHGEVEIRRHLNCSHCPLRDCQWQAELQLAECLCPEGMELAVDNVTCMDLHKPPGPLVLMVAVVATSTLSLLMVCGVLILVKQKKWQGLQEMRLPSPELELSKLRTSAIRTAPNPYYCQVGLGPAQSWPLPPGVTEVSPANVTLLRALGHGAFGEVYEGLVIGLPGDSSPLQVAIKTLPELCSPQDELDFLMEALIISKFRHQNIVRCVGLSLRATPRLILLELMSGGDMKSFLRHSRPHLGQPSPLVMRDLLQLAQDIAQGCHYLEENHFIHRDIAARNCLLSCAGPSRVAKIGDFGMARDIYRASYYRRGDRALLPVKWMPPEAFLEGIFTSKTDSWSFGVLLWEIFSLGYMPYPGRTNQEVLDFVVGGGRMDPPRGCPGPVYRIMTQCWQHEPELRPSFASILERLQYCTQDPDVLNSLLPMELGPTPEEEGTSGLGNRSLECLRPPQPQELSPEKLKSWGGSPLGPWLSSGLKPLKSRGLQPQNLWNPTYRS
For assay [4], the target named is Ephrin type-A receptor 5 (Homo sapiens) (UniProt P54756). Nature of the assay: Inhibition of human recombinant EphA5 at 500 nM related to control ULK1.
Sequence of Ephrin type-A receptor 5 (Homo sapiens) (P54756 whole entry): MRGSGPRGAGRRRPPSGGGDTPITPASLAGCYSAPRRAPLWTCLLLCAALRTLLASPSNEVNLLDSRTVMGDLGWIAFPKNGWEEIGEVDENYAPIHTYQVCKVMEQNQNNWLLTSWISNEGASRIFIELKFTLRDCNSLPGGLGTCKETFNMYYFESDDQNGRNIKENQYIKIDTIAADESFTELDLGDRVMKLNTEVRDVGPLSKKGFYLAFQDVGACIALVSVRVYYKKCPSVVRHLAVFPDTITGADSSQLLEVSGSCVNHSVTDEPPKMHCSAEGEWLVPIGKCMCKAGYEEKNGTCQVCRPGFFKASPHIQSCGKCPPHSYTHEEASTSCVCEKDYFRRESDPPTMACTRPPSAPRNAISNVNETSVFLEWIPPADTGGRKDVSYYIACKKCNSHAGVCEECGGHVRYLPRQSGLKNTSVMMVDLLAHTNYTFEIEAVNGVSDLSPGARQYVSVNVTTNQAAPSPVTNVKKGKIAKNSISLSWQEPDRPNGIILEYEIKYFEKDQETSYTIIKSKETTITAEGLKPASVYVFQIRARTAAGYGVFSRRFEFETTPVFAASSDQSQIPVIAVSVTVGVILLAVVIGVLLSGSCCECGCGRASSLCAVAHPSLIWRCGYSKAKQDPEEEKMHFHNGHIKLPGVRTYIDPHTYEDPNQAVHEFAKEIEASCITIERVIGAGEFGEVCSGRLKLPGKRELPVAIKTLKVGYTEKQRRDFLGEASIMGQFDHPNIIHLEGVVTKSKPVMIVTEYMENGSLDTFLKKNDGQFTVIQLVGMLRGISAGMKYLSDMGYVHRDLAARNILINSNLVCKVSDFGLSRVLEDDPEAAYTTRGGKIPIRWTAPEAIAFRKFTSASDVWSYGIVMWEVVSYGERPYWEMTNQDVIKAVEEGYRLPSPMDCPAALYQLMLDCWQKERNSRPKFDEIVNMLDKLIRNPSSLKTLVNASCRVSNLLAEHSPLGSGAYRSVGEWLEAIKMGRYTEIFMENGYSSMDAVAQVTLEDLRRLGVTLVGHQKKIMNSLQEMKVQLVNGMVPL
Assay [5] addresses T2, Serine/threonine-protein kinase TAO3 (Homo sapiens) (UniProt Q9H2K8).
T2 sequence (whole entry): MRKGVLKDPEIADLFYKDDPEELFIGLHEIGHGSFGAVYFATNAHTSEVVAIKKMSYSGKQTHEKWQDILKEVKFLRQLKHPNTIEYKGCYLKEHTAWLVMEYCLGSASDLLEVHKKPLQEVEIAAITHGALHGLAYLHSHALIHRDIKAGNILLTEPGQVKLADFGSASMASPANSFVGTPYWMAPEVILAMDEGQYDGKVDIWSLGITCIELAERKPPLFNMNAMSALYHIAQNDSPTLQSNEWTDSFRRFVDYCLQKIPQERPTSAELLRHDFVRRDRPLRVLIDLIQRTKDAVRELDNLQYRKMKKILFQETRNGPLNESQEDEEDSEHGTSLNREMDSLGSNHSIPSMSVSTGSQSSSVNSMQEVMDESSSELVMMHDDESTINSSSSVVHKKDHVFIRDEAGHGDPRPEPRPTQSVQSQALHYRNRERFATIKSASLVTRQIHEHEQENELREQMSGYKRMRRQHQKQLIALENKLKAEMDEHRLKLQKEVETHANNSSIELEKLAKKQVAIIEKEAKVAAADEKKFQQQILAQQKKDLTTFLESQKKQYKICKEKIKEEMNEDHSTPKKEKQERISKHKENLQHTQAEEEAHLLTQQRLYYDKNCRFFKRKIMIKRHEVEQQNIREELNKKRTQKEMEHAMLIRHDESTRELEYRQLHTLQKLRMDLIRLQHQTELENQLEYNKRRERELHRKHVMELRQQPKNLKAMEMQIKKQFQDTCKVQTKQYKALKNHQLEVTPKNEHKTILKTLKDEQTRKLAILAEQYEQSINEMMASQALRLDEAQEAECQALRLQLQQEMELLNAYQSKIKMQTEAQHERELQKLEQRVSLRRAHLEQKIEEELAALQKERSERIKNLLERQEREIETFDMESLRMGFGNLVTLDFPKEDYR
The experiment in a line: Inhibition of human recombinant TAO3 at 500 nM related to control ULK1.

Assay [6] concerns the target Protein kinase C delta type (Homo sapiens) (UniProt Q05655). The experiment in a line: Inhibition of human recombinant PKCd at 500 nM related to control ULK1.
The target in assay [7] is Insulin receptor (Homo sapiens) (UniProt P06213). Nature of the assay: Inhibition of human recombinant INSR at 500 nM related to control ULK1.
Sequence of Insulin receptor (Homo sapiens) (P06213 28-758 limits assumed): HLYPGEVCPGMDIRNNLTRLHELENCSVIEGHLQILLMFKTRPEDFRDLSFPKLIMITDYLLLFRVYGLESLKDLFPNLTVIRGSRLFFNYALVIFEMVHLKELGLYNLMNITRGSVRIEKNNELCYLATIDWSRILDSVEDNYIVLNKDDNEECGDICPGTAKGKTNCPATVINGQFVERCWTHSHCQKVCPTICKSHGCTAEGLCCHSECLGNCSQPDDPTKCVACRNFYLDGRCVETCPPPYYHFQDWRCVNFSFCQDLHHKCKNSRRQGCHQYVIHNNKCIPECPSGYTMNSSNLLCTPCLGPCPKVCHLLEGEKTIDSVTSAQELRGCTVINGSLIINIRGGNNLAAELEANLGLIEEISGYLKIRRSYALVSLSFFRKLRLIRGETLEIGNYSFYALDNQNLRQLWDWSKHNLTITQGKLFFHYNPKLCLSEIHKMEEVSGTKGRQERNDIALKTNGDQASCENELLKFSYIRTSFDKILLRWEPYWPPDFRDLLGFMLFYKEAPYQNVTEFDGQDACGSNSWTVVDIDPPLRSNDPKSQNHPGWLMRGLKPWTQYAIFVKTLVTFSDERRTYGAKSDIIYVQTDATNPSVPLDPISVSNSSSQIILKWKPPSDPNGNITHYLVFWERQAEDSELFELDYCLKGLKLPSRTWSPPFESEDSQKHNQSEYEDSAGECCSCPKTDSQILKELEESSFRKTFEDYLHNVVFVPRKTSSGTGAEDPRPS
Sequence of Insulin receptor (Homo sapiens) (P06213 763-1382 limits assumed): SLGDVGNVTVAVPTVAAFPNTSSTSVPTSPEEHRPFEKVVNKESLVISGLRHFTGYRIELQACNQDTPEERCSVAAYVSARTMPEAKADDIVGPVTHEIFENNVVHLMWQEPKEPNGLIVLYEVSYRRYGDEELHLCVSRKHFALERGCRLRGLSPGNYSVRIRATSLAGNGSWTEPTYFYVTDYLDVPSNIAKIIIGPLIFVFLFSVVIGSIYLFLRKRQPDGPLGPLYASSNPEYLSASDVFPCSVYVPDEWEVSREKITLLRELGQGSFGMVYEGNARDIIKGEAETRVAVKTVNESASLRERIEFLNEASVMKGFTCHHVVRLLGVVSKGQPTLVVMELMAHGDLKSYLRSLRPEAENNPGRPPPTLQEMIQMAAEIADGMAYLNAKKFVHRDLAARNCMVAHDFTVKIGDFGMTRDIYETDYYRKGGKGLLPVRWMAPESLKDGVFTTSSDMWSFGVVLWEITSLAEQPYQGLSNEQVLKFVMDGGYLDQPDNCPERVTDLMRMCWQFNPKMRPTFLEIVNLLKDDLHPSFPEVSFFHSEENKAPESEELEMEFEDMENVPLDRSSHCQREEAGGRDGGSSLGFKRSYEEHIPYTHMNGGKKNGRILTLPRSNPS
The target in assay [8] is Tyrosine-protein kinase JAK1 (Homo sapiens) (UniProt P23458). Nature of the assay: Inhibition of human recombinant JAK1 at 15 nM in presence of ATP by radiometric assay relative to control.
Assay [9] has as its target Serine/threonine-protein kinase 4 (Homo sapiens) (UniProt Q13043). The experiment in a line: Inhibition of human recombinant MST1 at 15 nM related to control ULK1.
Assay [10] addresses T3, Mitogen-activated protein kinase 13 (Homo sapiens) (UniProt O15264).
T3 sequence (whole entry): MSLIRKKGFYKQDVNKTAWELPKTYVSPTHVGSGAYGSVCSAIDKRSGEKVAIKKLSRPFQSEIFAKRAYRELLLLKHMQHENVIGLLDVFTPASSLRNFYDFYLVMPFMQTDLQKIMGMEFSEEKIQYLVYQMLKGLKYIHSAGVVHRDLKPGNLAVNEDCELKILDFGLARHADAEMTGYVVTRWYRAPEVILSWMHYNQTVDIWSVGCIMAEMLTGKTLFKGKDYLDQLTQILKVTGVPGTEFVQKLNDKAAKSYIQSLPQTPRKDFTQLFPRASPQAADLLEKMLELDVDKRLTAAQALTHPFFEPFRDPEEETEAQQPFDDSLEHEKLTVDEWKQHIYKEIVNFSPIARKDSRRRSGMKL
The experiment in a line: Inhibition of human recombinant p38delta at 15 nM related to control ULK1.

For assay [11], the target named is Leukocyte tyrosine kinase receptor (Homo sapiens) (UniProt P29376). The experiment in a line: Inhibition of human recombinant LTK at 15 nM in presence of ATP by radiometric assay relative to control.
The target in assay [12] is Cyclin-dependent kinase 3 (Homo sapiens) (UniProt Q00526). Nature of the assay: Inhibition of human recombinant CDK3 at 15 nM related to control ULK1.
Sequence of Cyclin-dependent kinase 3 (Homo sapiens) (Q00526 whole entry, looked up): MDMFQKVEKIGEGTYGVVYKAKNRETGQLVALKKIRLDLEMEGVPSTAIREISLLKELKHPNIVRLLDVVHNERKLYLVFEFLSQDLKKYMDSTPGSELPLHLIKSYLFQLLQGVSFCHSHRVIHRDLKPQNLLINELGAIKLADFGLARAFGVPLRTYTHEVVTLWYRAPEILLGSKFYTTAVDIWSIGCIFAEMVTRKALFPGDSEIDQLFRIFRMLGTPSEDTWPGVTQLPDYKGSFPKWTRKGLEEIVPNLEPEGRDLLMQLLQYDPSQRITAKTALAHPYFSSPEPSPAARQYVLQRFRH
Assay [13] concerns the target Calcium/calmodulin-dependent protein kinase kinase 2 (Homo sapiens) (UniProt Q96RR4). The experiment in a line: Inhibition of human recombinant CaMKK2 at 15 nM in presence of ATP by radiometric assay relative to control.
In assay [14] the target is Serine/threonine-protein kinase 26 (Homo sapiens) (UniProt Q9P289). The experiment in a line: Inhibition of human recombinant MST4 at 15 nM in presence of ATP by radiometric assay relative to control.
Sequence of Serine/threonine-protein kinase 26 (Homo sapiens) (Q9P289 2-416 limits assumed): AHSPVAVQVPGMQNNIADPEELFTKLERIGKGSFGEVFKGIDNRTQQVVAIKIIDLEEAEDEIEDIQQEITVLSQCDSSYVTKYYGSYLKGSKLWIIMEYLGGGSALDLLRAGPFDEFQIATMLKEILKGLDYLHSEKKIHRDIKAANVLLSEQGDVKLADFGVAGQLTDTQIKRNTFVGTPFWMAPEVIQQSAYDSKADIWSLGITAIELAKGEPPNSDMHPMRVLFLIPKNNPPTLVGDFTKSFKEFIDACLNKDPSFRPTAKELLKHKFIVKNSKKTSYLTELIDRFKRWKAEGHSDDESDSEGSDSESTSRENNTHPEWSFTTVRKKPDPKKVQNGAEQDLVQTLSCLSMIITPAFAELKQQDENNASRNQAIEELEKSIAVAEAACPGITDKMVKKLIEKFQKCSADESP

Sequence of Serine/threonine-protein kinase 4 (Homo sapiens) (Q13043 whole entry, looked up): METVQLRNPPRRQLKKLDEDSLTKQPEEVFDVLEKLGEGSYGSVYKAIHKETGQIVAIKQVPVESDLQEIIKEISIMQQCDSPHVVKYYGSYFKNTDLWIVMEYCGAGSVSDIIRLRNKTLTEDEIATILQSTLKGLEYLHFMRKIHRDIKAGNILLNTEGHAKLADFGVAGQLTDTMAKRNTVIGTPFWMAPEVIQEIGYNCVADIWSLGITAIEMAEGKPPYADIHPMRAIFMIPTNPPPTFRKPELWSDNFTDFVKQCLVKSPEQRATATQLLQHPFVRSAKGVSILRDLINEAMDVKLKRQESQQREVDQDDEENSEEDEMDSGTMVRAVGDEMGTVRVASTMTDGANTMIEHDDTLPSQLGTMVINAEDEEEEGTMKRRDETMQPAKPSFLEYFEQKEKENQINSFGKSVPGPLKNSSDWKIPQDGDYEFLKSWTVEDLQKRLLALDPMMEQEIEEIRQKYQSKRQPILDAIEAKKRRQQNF
Sequence of Tyrosine-protein kinase Blk (Homo sapiens) (P51451 2-505 limits assumed): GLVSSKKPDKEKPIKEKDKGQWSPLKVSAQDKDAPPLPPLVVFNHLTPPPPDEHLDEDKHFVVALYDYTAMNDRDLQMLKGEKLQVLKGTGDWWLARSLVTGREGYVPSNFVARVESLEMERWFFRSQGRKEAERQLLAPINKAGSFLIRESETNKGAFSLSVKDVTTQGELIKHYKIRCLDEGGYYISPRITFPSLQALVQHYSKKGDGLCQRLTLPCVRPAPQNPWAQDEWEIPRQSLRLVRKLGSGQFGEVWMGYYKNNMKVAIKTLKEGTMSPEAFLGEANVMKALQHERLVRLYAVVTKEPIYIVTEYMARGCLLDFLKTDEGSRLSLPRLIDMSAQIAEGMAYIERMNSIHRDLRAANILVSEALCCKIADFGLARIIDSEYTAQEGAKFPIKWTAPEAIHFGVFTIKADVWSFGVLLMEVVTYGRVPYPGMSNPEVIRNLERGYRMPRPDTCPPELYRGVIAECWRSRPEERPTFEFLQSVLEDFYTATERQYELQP

Usually inhibition stands for the percentage by which the read-out fell short of the control. Turning to `O=C(N[C@@H](C1CC1)C(F)(F)F)c1cc(-c2cnn3cc(-c4ccc(F)cc4)cnc23)cs1`, the inhibition in [1] was 17%; in assay [3], 0%. Moreover, the fold change (FC) in assay [2] is 0.
With `CNC(=O)c1ccccc1Oc1nc(Nc2cc(OC)c(OC)c(OC)c2)ncc1Br`, the fold change (FC) in [4] worked out at 0.26; in assay [5], 0; in [6] it was 0.04; in assay [7], 0.
On to `CC(C)[C@H](NC(=O)c1cc(-c2cnn3cc(-c4ccc(OCCN5CCCCC5)cc4)cnc23)cs1)C(F)(F)F`, for which the inhibition in [8] worked out at 0%; in assay [11], 0%; in assay [13], 1%; in [14], 0%. For the same compound, the fold change (FC) in assay [9] amounted to 0.03; in [10], 0.07; in assay [12], 0.06.
